Assay results collected from several papers.
Lines come from different studies, so protocols differ.
Observed: cell growth or viability

SMILES | cell line | technique | concentration | time | measurement | result
O=C(C[C@@H](C(F)F)n1ccc(F)n1)N1CCC(O)(Cn2cnc3c(cnn3-c3ccc(F)cc3)c2=O)CC1 | LNCaP | CCK-8 | 1.524 nM | – | viability | 90%
C=C(NC(=O)C(=C)NC(=O)c1csc(C2=N[C@@H]3c4csc(n4)[C@H]4NC(=O)c5csc(n5)[C@H]([C@](C)(O)[C@@H](C)O)NC(=O)[C@H]5CSC(=N5)/C(=C/C)NC(=O)[C@H]([C@@H](C)O)NC(=O)c5csc(n5)[C@]3(CC2)NC(=O)[C@H](C)NC(=O)C(=C)NC(=O)[C@H](C)NC(=O)[C@H]([C@@H](C)CC)N[C@@H]2C=Cc3c([C@H](C)O)cc(nc3[C@H]2O)C(=O)O[C@@H]4C)n1)C(N)=O | LNCaP | – | – | – | EC50 | 4.4 µM
C[C@H](Nc1ccc2c(c1)OCCn1cc(N3C(=O)OC[C@H]3C(F)F)nc1-2)C(N)=O | TCC-SUP | ATP luminescence | – | 5 days | EC50 | 0.0516 µM
Cc1ccc(-c2nn(-c3ccccc3)cc2C=Nc2c(N)nc(S)nc2O)cc1 | Jurkat | – | – | 48 h | CC50 | 13.1 µM
Cc1nc(Nc2ncc(C(=O)Nc3c(C)cccc3Cl)s2)cc(N2CC[C@H](O)C2)n1 | Jurkat | ATP luminescence | 10 µM | 72 h | inhibition | 47%
Cc1c(Cl)c(=O)oc2cc(OCCCCSC#N)ccc12 | MIA PaCa-2 | SRB | – | – | GI50 | 8.2 µM
Cc1ncsc1-c1ccc([C@H](C)NC(=O)[C@@H]2C[C@@H](O)CN2C(=O)[C@@H](NC(=O)CCCS(=O)(=O)NC(=O)c2nc(N3CCc4cccc(C(=O)Nc5nc6ccccc6s5)c4C3)ccc2-c2cnn(CC34CC5CC(CC(C5)C3)C4)c2C)C(C)(C)C)cc1 | MOLT-4 | MTS | – | 48 h | IC50 | 0.0083 µM
O=c1[nH]ncc(NN=Cc2cn(-c3ccccc3)nc2-c2ccccc2)c1Cl | Jurkat | – | – | 48 h | CC50 | 3.66 µM
Cc1ncsc1-c1ccc([C@H](C)NC(=O)[C@@H]2C[C@@H](O)CN2C(=O)[C@@H](NC(=O)CCCCCCCS(=O)(=O)NC(=O)c2nc(N3CCc4cccc(C(=O)Nc5nc6ccccc6s5)c4C3)ccc2-c2cc(C#N)n(CC34CC5CC(CC(C5)C3)C4)c2C)C(C)(C)C)cc1 | MOLT-4 | MTS | – | 48 h | IC50 | 0.0202 µM
COc1cc([C@@H]2c3cc4c(cc3[C@@H](O[C@@H]3O[C@@H]5CO[C@@H](C)O[C@H]5[C@H](O)[C@H]3O)[C@H]3COC(=O)[C@H]23)OCO4)cc(OC)c1O | LN-229 | MTS | – | 72 h | IC50 | 0.02 µM
Cc1ncsc1-c1ccc([C@H](C)NC(=O)[C@@H]2C[C@@H](O)CN2C(=O)[C@@H](NC(=O)CCCCCC(=O)N2CCN(CC[C@H](CSc3ccccc3)Nc3ccc(S(=O)(=O)NC(=O)c4ccc(N5CCN(CC6=C(c7ccc(Cl)cc7)CCC(C)(C)C6)CC5)cc4)cc3S(=O)(=O)C(F)(F)F)CC2)C(C)(C)C)cc1 | MOLT-4 | MTS | – | 48 h | IC50 | 0.0771 µM
N#CSCCCCOc1ccc2c(-c3ccccc3)cc(=O)oc2c1 | MIA PaCa-2 | SRB | – | – | GI50 | 28 µM
Nc1nc(S)nc(O)c1N=Cc1cn(-c2ccccc2)nc1-c1ccccc1 | Jurkat | – | – | 48 h | CC50 | 17.3 µM
Cc1ncsc1-c1ccc([C@@H](C)NC(=O)[C@H]2C[C@H](O)CN2C(=O)[C@H](NC(=O)CCNC(=O)C23CC4CC(CC(Cn5ncc(-c6ccc(N7CCc8cccc(C(=O)Nc9nc%10ccccc%10s9)c8C7)nc6C(=O)O)c5C)(C4)C2)C3)C(C)(C)C)cc1 | MOLT-4 | MTS | – | 48 h | IC50 | > 1 µM
